In ChEMBL document CHEMBL1138240, “Identifying merozoite surface protein 4 and merozoite surface protein 7 Plasmodium falciparum protein family members specifically binding to human erythrocytes suggests a new malarial parasite-redundant survival mechanism” (J Med Chem, 2007):
Active and inactive are the calls of the source. The rule behind the calls is not given here. Peptide text beside a SMILES is read from it.

Columns and labels:
[1] = system: Erythrocyte; assay: Displacement of [125I]MSP-4 20494 peptide from 52 kDa erythrocyte membrane protein in human erythrocytes at 30 uM; assay type: cell-based
In short: (§1)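 Competition used 125I-labeled MSP-4 peptide 20494 at 300 nM with 1 × 10^7 human RBC. Unlabeled competitor peptides were present at 3–30 µM. Incubation was 90 min at room temperature. Cells were washed three times with HBS and cell-bound radioactivity was counted on a gamma counter.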

[2] = system: Erythrocyte; assay: Binding affinity to 52 kDa erythrocyte membrane protein in chymotrypsin treated human erythrocytes at 1 mg/mL after 1 hr relative to control; assay type: cell-based
In short: (§2)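 Human RBC (1.5 × 10^7 cell/µL in HBS pH 7.2, 1 mL) were treated for 1 h at 37 °C with shaking. […] used neuraminidase at 150 µU/mL. […] used trypsin and chymotrypsin at 1 mg/mL final. Cells were spun and washed thrice with HBS, then tested in the 125I-peptide binding assay. Specific binding is given as % of untreated-RBC control.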

[3] = system: Erythrocyte; assay: Binding affinity to 52 kDa erythrocyte membrane protein in neuraminidase treated human erythrocytes at 1 mg/mL after 1 hr relative to control; assay type: cell-based
[4] = Binding affinity to 52 kDa erythrocyte membrane protein in human erythrocytes; assay type: cell-based
In short: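 Saturation binding used RBC at 1.5 × 10^7 cell/µL with 125I-peptide at 0–1800 nM, with or without 200-fold excess unlabeled peptide, for 90 min. Free label was sampled from the supernatant. Cells were washed twice with HBS and bound counts were measured by gamma counting, in triplicate. Affinity constant and sites per cell came from saturation curves; Hill coefficient came from a Hill plot.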

[5] = system: Erythrocyte; assay: Binding affinity to 52 kDa erythrocyte membrane protein in trypsin treated human erythrocytes at 1 mg/mL after 1 hr relative to control; assay type: cell-based; in short: as §2
[6] = system: Plasmodium falciparum; assay: Inhibition of Plasmodium falciparum FCB2 merozoite invasion of human erythrocytes at 200 uM; assay type: functional
In short: (§3)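 Sorbitol-synchronized P. falciparum FCB-2 was grown to late schizonts and set at 0.5% parasitemia and 5% hematocrit in RPMI 1640 with 10% O+ plasma. Peptides were added at 100 or 200 µM, in triplicate. Plates were incubated 18 h at 37 °C under 5% O2/5% CO2/90% N2. RBC were stained with hydroethidine 15 µg/mL for 30 min, washed, and read by flow cytometry (FL2). Values are mean ± SD of three experiments.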

[7] = system: Plasmodium falciparum; assay: Inhibition of Plasmodium falciparum FCB2 merozoite invasion of human erythrocytes at 100 uM; assay type: functional; design: scale not given: the % may be the effect or the level left; in short: as §3
[8] = system: Plasmodium falciparum; assay: Inhibition of Plasmodium falciparum FCB2 merozoite invasion of human erythrocytes at 0.5 mg/mL; assay type: functional
In short: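 Sorbitol-synchronized FCB-2 cultures grown to late schizont stage at 0.5% parasitemia and 5% hematocrit in RPMI 1640 with 10% O-positive plasma. Agent added in triplicate, then incubated 18 h at 37 °C under 5% O2/5% CO2/90% N2. Erythrocytes stained with 15 µg/mL hydroethidine for 30 min at 37 °C. Invasion read by flow cytometry (FL2).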

[9] = system: Plasmodium falciparum; assay: Inhibition of Plasmodium falciparum FCB2 merozoite invasion of human erythrocytes at […]; assay type: functional
[10] = system: Erythrocyte; assay: Displacement of [125I]MSP-4 20494 peptide from 52 kDa erythrocyte membrane protein in human erythrocytes; assay type: cell-based; in short: as §1

| Compound | Activity [1] [%] | Activity [2] [%] | Activity [3] [%] | Kd [4] [nM] | Activity [5] [%] | inhibition at 200 µM [6] [%] | Activity [7] [%] | inhibition at 500 µg/mL [8] [%] | inhibition [9] [%] | Activity [10] |
| --- | --- | --- | --- | --- | --- | --- | --- | --- | --- | --- |
| CC(C)C[C@H](NC(=O)[C@H](CCCCN)NC(=O)[C@H](Cc1ccc(O)cc1)NC(=O)CNC(=O)[C@H](CCC(=O)O)NC(=O)[C@H](CCCCN)NC(=O)[C@H](CS)NC(=O)[C@H](CCCCN)NC(=O)[C@H](CS)NC(=O)[C@H](CCCCN)NC(=O)[C@@H](NC(=O)[C@H](CCCNC(=N)N)NC(=O)[C@H](CCCNC(=N)N)NC(=O)[C@H](CC(N)=O)NC(=O)CNC(=O)[C@@H](NC(=O)[C@H](Cc1ccc(O)cc1)NC(=O)[C@@H](N)CCC(=O)O)C(C)C)C(C)C)C(=O)N[C@@H](CCC(=O)O)C(=O)NCC(=O)O (H-EYVGNRRVKCKCKEGYKLEG-OH) | 50 | 133 | 73 | 470 | 57 | 20 | 16 | – | – | – |
| CC(C)C[C@H](NC(=O)[C@H](CCCCN)NC(=O)[C@H](CC(=O)O)NC(=O)[C@H](CC(=O)O)NC(=O)CNC(=O)[C@H](CS)NC(=O)CN)C(=O)N[C@@H](CS)C(=O)N[C@@H](CCC(=O)O)C(=O)N[C@@H](Cc1ccc(O)cc1)C(=O)N[C@H](C(=O)NCC(=O)N[C@@H](CC(N)=O)C(=O)N[C@@H](CCCNC(=N)N)C(=O)N[C@@H](CCCNC(=N)N)C(=O)N[C@H](C(=O)N[C@@H](CCCCN)C(=O)N[C@@H](CS)C(=O)N[C@@H](CCCCN)C(=O)N[C@@H](CS)C(=O)N[C@@H](CCCCN)C(=O)O)C(C)C)C(C)C (H-GCGDDKLCEYVGNRRVKCKCK-OH) | – | – | – | – | – | 18 | 3 | – | – | – |
| CCN(CC)CCCC(C)Nc1ccnc2cc(Cl)ccc12 (centres undefined) [CHLOROQUINE] | – | – | – | – | – | – | – | 100 | – | – |
| O=C(O)CN(CCOCCOCCN(CC(=O)O)CC(=O)O)CC(=O)O [EGTAZIC ACID] | – | – | – | – | – | – | – | – | 83 | – |
| H-IKNKKLEKLKNIVSGDFVGNY-OH | – | 223 | 105 | 550 | 174 | 68 | 22 | – | – | – |
| H-KDKEYHEQFKNYIYGVYSYA-OH | – | 34 | 73 | – | 0 | 24 | 7 | – | – | – |
| H-KNVHVLINGNSIIDEIEKNEY-OH | – | – | – | – | – | 29 | 10 | – | – | – |
| H-KPEEEYKKFLEYSFNLLNTM-OH | – | 0 | 100 | 450 | 10 | 49 | 9 | – | – | – |
| H-KQNSHLSEKKIKPEEEYKKF-OH | – | 73 | 57 | – | 88 | 83 | 22 | – | – | – |
| H-MRILGEEKPNVDGVSTSNTPY-OH | – | – | – | – | – | 11 | 9 | – | – | – |
| H-MWIVKFLIVVHFFIICTINFY-OH | – | – | – | – | – | – | – | – | – | inactive |
| H-NLGLFGKNVLSKVKAQSETDY-OH | – | 160 | 105 | 600 | 0 | 59 | 9 | – | – | – |
